Series [1] has as its target Mitogen-activated protein kinase 1 and 3 (ERK2 and ERK1) (Mus musculus) (UniProt P63085+Q63844). As to the kind of experiment: Modulation of EGF-induced Erk1/2 phosphorylation in mouse NIH3T3 cells expressing human EGFR at 5 uM preincubated for 3 hrs followed by stimulation with 1 ug/ml EGF for 12 mins by immunoblot analysis. It counts as cell-based. A digest of the protocol: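 NIH3T3/hEGFR fibroblasts pretreated with or without 5 μM compound for 3 h, then stimulated with 1 μg/ml EGF for 12 min. Whole-cell lysates of equal total protein immunoblotted for phospho and total Stat3, Stat1, Stat5, Erk1/2. Controls were 0.025% DMSO-treated cells. Representative of 2–4 independent determinations.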
(A western blot detects proteins with antibodies after separation by electrophoresis.)

For series [2], the system named is SF-295. As to the kind of experiment: Anticlonogenic activity against human SF295 cells for 72 hrs by crystal-violet staining based assay. The format is functional, cell-based.
The target of series [3] is T1, Signal transducer and activator of transcription 3 (Homo sapiens, UniProt P40763). In words: Binding affinity to Stat3 (unknown origin) by NMR analysis.
T1 sequence (P40763 whole entry): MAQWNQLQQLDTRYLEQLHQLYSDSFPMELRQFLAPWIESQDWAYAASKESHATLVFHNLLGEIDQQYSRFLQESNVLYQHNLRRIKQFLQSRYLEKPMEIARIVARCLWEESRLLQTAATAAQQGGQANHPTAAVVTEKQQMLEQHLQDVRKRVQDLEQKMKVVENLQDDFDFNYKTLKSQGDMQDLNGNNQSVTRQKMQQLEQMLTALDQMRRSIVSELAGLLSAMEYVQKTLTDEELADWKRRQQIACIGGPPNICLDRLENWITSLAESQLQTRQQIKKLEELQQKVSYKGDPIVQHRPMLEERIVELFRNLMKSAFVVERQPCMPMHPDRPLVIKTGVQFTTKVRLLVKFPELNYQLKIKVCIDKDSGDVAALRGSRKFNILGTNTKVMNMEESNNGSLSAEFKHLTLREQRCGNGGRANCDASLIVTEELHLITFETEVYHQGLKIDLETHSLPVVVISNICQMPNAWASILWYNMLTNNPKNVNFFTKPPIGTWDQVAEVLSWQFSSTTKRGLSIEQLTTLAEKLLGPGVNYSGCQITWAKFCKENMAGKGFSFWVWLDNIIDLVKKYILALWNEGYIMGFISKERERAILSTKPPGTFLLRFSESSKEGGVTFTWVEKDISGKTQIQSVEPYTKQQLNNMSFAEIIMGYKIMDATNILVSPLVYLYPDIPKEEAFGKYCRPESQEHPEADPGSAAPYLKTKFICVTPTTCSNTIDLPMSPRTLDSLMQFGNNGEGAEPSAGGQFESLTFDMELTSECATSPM
In series [4] the test system is U-251. In words: Anticlonogenic activity against human U251MG cells for 72 hrs measured after 2 weeks by crystal-violet staining based assay. The format is functional, cell-based. A digest of the protocol: (§1)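 Single-cell seeding at 250 cells per well; cells treated once the next day for 72 h with 0–5 μM compound, then grown until large colonies were visible (NIH3T3 1 week, MDA-MB-231 and U251MG 2 weeks, MCF-7 4 weeks). Colonies stained with crystal violet for 4 h, imaged and counted.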

For series [5], the target named is Mitogen-activated protein kinase; ERK1/ERK2 (Homo sapiens) (UniProt P27361+P28482). As to the kind of experiment: Modulation of Erk1/2 phosphorylation in human U251MG cells at 5 uM after 0.5 to 24 hrs by immunoblot analysis. It counts as cell-based. As to conditions: U-251. A digest of the protocol: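 U251MG glioma cells (RPMI or DMEM, 10% FBS, 1% nonessential amino acids) treated with 5 μM compound for 0–24 h; 0.025% DMSO control. Whole-cell lysates of equal total protein immunoblotted for pErk1/2, Erk1/2, pJAK2 and JAK2 with β-actin or GAPDH loading controls. Representative of 2–4 independent determinations.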
Sequence of Mitogen-activated protein kinase; ERK1/ERK2 (Homo sapiens) (P27361 whole entry, looked up): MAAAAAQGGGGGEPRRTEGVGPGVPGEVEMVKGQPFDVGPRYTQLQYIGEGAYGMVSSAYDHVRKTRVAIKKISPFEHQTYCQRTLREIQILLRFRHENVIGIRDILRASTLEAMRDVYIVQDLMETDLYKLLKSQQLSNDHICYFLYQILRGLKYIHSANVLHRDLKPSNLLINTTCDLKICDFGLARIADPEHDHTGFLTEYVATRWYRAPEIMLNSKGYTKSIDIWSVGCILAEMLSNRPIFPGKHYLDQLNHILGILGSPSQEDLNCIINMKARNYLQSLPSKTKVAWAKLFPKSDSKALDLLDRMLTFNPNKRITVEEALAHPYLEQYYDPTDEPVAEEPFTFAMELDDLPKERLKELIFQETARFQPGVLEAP
Sequence of Mitogen-activated protein kinase; ERK1/ERK2 (Homo sapiens) (P28482 whole entry, looked up): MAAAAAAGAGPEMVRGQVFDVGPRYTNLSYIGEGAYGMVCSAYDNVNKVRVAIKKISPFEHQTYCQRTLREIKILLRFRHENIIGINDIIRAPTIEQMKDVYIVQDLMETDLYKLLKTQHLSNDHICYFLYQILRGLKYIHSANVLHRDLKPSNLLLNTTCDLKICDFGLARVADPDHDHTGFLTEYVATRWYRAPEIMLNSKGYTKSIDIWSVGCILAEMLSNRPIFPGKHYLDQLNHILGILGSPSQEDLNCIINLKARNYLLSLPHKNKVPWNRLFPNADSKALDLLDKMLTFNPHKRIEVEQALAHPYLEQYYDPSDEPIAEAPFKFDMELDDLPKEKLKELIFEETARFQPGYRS

In series [6] the target is T2, Signal transducer and activator of transcription 1 (Mus musculus) (UniProt P42225).
T2 sequence (whole entry): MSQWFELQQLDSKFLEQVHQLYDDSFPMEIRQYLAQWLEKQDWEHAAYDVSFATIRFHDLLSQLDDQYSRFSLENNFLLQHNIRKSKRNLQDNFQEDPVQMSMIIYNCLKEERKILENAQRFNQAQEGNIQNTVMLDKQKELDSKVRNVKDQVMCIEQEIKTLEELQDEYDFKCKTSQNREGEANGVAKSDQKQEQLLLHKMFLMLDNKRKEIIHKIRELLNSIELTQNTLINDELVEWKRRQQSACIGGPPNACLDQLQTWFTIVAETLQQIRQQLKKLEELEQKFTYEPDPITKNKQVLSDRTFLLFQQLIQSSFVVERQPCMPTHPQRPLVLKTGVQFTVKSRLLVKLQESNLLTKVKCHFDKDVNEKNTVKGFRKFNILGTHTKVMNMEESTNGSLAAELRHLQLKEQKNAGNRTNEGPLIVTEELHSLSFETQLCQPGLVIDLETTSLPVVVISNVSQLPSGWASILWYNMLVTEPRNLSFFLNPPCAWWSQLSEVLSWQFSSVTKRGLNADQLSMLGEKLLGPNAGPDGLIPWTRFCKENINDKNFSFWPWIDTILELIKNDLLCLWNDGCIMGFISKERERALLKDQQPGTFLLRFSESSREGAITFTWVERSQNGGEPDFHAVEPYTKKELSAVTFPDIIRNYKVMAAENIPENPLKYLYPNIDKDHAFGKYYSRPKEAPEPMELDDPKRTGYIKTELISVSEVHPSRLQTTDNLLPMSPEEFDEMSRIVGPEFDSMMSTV
In words: Modulation of EGF-induced Stat1 phosphorylation in mouse NIH3T3 cells expressing human EGFR at 5 uM preincubated for 3 hrs followed by stimulation with 1 ug/ml EGF for 12 mins by immunoblot analysis. It counts as cell-based. A digest of the protocol:
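Whole-cell lysates of equal total protein from NIH3T3/hEGFR fibroblasts, pretreated with or without 5 μM compound (control 0.025% DMSO) for 3 h, then stimulated with 1 μg/ml EGF for 12 min. SDS-PAGE immunoblotting for pStat1/Stat1 and pStat5/Stat5 with β-actin or GAPDH loading controls. Representative of 2–4 independent determinations.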

Series [7] has as its system U-251. In words: Cytotoxicity against human U251MG cells at 2.5 to 5 uM after 19 hrs. The format is functional, cell-based.
The target in series [8] is T2, Signal transducer and activator of transcription 1 (Mus musculus). As to the kind of experiment: Inhibition of Stat1 dimer DNA binding activity in EGF-stimulated mouse NIH3T3 nuclear extract expressing human EGFR at 5 uM preincubated for 30 mins followed by addition of radiolabeled probe hSIE for 30 mins by EMSA. In general terms: A gel shift assay detects complexes by their altered migration in electrophoresis.

The target in series [9] is T1, Signal transducer and activator of transcription 3. As to the kind of experiment: Inhibition of Stat3 activity in human glioma (G22) patient-derived mouse xenograft cells assessed as phosphorylated Stat3 level at 5 uM after 3 hrs by immunoblot analysis. A digest of the protocol: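 Cultured G22 glioma patient-derived mouse xenograft cells (DMEM, 5–10% heat-inactivated FBS) treated with 5 μM compound for 0–24 h. Whole-cell lysates immunoblotted for pStat3, Stat3, GAPDH.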
On the technique in general: Xenograft models place foreign cells or tissue in a host animal.

Series [10] deals with SF-295. In words: Antiproliferative activity against human SF295 cells at 5 uM for 72 hrs by cyquant assay. It counts as functional, cell-based.
For a further series, the system named is Glioma cell. In words: Cytotoxicity against human Glioma (G22) patient-derived mouse xenograft cells at 5 uM after 24 hrs by cyquant assay. It counts as functional, cell-based.
The target in series [11] is T1, Signal transducer and activator of transcription 3. As to the kind of experiment: Inhibition of Stat3 dimer DNA binding activity in human U251MG cells nuclear extract at 5 uM by EMSA using radiolabeled probe hSIE. It counts as cell-based. The settings on record: U-251, TDE = time-dependent effect. A digest of the protocol:
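Sub-confluent U251MG or U373MG cells treated with compound (5 μM for 0–24 h, or 0–5 μM for 1.5 h). Stat3:DNA bands scanned, quantified and plotted against concentration to derive IC50. Controls were 0.025% DMSO.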

Series [12] deals with MDA-MB-231. As to the kind of experiment: Anticlonogenic activity against human MDA-MB-231 cells for 72 hrs measured after 2 weeks by crystal-violet staining based assay. The format is functional, cell-based. A digest of the protocol:
as §1

Series [13] concerns the target Signal transducer and activator of transcription 1/ 3 (Mus musculus) (UniProt P42227+P42225). As to the kind of experiment: Inhibition of Stat1:Stat3 dimer DNA binding activity in EGF-stimulated mouse NIH3T3 nuclear extract expressing human EGFR assessed as residual activity at 5 uM preincubated for 30 mins followed by addition of radiolabeled probe hSIE for 30 mins by EMSA. The format is cell-free.

For series [14], the system named is MDA-MB-231. In words: Antiproliferative activity against human MDA-MB-231 cells for 72 hrs by cyquant assay. The format is functional, cell-based. The settings on record: MDA-MB-231, 72 h. A digest of the protocol: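 CyQuant proliferation assay after 72 h compound exposure of cultured cells; relative viability normalized to DMSO-treated control; IC50 values derived. Glioma lines grown in RPMI or DMEM with 10% FBS and 1% nonessential amino acids.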

In series [15] the test system is U-251. In words: Effect on SOCS3 expression in human U251MG cells at 5 uM after 0.5 to 24 hrs by immunoblot analysis. The format is functional, cell-based. A digest of the protocol:
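U251MG cells treated with 5 μM compound for 0–24 h; whole-cell lysates of equal total protein immunoblotted. Controls were 0.025% DMSO-treated cells. Representative of 2–4 independent determinations.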

A short description of series [16]: Cytotoxicity against mouse NIH/3T3 cells assessed as colony survival at 1 to 5 uM for 72 hrs measured after 1 week by crystal-violet staining based assay. The settings on record: nih3t3, 5 µM. It counts as cell-based. A digest of the protocol: as §1

The values that follow come from ChEMBL document CHEMBL3627612, “Hirsutinolide Series Inhibit Stat3 Activity, Alter GCN1, MAP1B, Hsp105, G6PD, Vimentin, TrxR1, and Importin α-2 Expression, and Induce Antitumor Effects against Human Glioma” (J Med Chem, 2015).

Calls of active or inactive are those of the source. The rule behind the calls is not given here.

For orientation: IC50 means the concentration at which inhibition is half-maximal. High values mean weaker potency in that assay, low ones greater potency in that assay.

Sequence of Mitogen-activated protein kinase 1 and 3 (ERK2 and ERK1) (Mus musculus) (P63085 whole entry, looked up): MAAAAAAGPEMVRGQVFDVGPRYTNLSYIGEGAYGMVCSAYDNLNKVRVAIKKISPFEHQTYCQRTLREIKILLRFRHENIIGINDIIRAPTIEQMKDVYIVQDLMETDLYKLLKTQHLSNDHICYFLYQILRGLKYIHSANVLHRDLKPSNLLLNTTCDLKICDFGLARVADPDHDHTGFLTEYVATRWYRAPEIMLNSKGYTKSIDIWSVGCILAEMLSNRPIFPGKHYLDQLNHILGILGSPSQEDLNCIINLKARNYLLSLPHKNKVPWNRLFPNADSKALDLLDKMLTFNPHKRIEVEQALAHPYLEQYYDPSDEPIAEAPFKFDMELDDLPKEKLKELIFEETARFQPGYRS
Sequence of Mitogen-activated protein kinase 1 and 3 (ERK2 and ERK1) (Mus musculus) (Q63844 whole entry, looked up): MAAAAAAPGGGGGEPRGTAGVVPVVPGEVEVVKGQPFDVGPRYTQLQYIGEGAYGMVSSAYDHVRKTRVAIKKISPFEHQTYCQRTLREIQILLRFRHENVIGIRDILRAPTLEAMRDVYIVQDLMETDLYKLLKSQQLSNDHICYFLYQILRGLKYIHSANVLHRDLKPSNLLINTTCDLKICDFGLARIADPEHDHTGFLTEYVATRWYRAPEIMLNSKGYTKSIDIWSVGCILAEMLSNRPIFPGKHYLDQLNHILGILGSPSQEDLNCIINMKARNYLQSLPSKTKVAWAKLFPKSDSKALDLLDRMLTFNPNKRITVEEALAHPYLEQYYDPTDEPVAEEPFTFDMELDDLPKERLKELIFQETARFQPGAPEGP

On to `C/C=C(\C)C(=O)O[C@H]1C[C@@H](C)[C@]2(O)CC[C@](C)(/C=C3/OC(=O)C(COC(C)=O)=C31)O2`, for which the inhibition result in [1], in series [6] and in series [8] was “inactive” in each case. Moreover, the Activity result in the series on SF-295 [2] is “Dose-dependent effect”; in series [3], “Dose-dependent effect”; with U-251 [4], “Dose-dependent effect”; in the series on MDA-MB-231 [12], “Dose-dependent effect”; in [13], 67%; in series [16] it was “Toxic”. The outcome (in series [5]; in the series with U-251 [7]; in the series with U-251 [15]) was inactive. Besides, the inhibition entry (in series [9]; in the series with SF-295 [10]) was “Active” in each case. Also, the result with Glioma cell was Active. Also, in series [11], the inhibition entry was “tde”. The same compound came in with an IC50 in the series with MDA-MB-231 [14] of 1.8 µM.

`C/C=C(\C)C(=O)O[C@H]1C[C@@H](C)[C@]2(OC)CC[C@](C)(/C=C3/OC(=O)C(COC(C)=O)=C31)O2`: the inhibition result (in series [1]; in [6]; in series [8]; in the series on SF-295 [10]) was “inactive” each time. Besides, the Activity result in the series with SF-295 [2] is “Dose-dependent effect”; in [3] it was “Dose-dependent effect”; in the series on U-251 [4] it was “Dose-dependent effect”; in the series with MDA-MB-231 [12], “Dose-dependent effect”; in series [13], 42%; in series [16] it was “Toxic”. Moreover, the result (in [5]; in the series with U-251 [7]; in the series on U-251 [15]) was inactive. Moreover, the inhibition result in series [9] is “Active”. Also, in the series with Glioma cell, the outcome was Active. Further, in series [11], the inhibition result is “tde”. The same compound gave an IC50 with MDA-MB-231 [14] of 6.6 µM.

`C/C=C(\C)C(=O)OCC1=C2/C(=C\[C@@]3(C)CC[C@](O)(O3)[C@H](C)C[C@@H]2O)OC1=O`: the inhibition result in [1], in [6] and in series [8] was “inactive” throughout. Also, the Activity entry is “Dose-dependent effect” in the series with SF-295 [2]; “Dose-dependent effect” in series [3]; “Dose-dependent effect” in the series on U-251 [4]; “Dose-dependent effect” with MDA-MB-231 [12]; 18% in series [13]; “Toxic” in series [16]. Moreover, the outcome (in [5]; with U-251 [7]; with U-251 [15]) was inactive. The inhibition result (in series [9]; with SF-295 [10]) was “Active” each time. Also, the result in the series with Glioma cell was Active. For the same compound, in series [11], the inhibition entry was “tde”. In the series with MDA-MB-231 [14], this compound displayed a half-inhibitory concentration (IC50) of 6.5 µM.
